The values below come from ChEMBL document CHEMBL1146016, “Synthesis and structure-activity relationships of 3,4-diaminocyclobut-3-ene-1,2-dione CXCR2 antagonists” (Bioorg Med Chem Lett, 2006).

Series [1] addresses T1, C-X-C chemokine receptor type 2 (Homo sapiens, UniProt P25025).
T1 sequence (P25025 whole entry): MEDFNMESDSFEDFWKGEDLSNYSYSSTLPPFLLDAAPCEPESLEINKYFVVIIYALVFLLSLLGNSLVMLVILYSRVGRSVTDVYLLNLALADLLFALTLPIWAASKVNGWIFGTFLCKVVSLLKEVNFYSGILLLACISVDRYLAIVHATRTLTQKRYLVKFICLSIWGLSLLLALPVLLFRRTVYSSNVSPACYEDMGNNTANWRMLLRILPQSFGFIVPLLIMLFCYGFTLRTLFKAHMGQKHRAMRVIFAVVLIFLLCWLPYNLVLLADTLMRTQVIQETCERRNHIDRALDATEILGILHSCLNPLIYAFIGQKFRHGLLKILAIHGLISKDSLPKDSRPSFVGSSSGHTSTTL
The series is described as follows: Displacement of [125I]IL8 from human CXCR2 expressed in CHO cells. The series is classed as cell-based. (In a radioligand displacement assay an active substance lowers the binding of a labelled ligand.)

The nature of series [2]: Metabolic stability in rat liver microsome after 30 min at 37 degreeC. The class given is ADME. The settings on record: liver microsomes, read-out: Stability. The gist of the method:
(§1)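 Liver microsomes (human or rat) incubated with compound at 1 µM final for 30 min at 37 °C in 100 mM potassium phosphate pH 7.4 with 1 mM β-NADPH; reported as percent parent remaining; means ± SD of two or more measurements.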
A general note: Liver microsomes are a subcellular fraction often used to study metabolism.

Series [3] in a line: Permeability across Caco-2 cell membrane. The series is classed as ADME, cell-based. The conditions noted are these: human. A digest of the protocol:
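Caco-2 monolayers in a commercial HTS Caco-2 system run per kit instructions; apicalto-basolateral apparent permeability (nm/s), binned as low or high predicted absorption; means ± SD of two or more measurements.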
(In general: Caco-2 cells form a polarised layer with tight junctions and transporters.)

Series [4] is described as follows: Metabolic stability in human liver microsome after 30 min at 37 degreeC. The series is classed as ADME. The conditions noted are these: liver microsomes, read-out: Stability. The gist of the method:
as §1

For the compound `CN(c1ccccc1O)c1c(Nc2ccccc2)c(=O)c1=O`, the IC50 in series [1] worked out at 28600 nM.
In series [1], `O=c1c(O)c(Nc2ccc([N+](=O)[O-])cc2)/c1=N/c1ccccc1` returned a half-inhibitory concentration (IC50) of 8600 nM.
Compound `O=c1c(O)c(Nc2cc([N+](=O)[O-])ccc2O)/c1=N/c1ccccc1` returned an IC50 in series [1] of 56 nM.
Turning to `N#Cc1ccc(Nc2c(O)c(=O)/c2=N\c2ccccc2)c(O)c1`, in series [1], the concentration for half-maximal inhibition (IC50) was found to be 3 nM.
Still for that read-out and setting: the value for `O=C(O)c1cccc(/N=c2\c(O)c(O)\c2=N/c2ccccc2)c1O` was 1000 nM; that for `CN(C)C(=O)c1cccc(/N=c2\c(O)c(O)\c2=N/C(C)(C)C)c1O` was 14 nM; that for `CN(C)C(=O)c1cccc(/N=c2\c(O)c(O)\c2=N/CCc2ccccc2)c1O` was 926 nM.
Turning to `CN(C)C(=O)c1cccc(/N=c2\c(O)c(O)\c2=N/c2ccccc2)c1O`, the figures for the remaining at 0.5 h in series [2] and in series [4] were 67% and 64%, respectively. The compound also gave a Papp in series [3] of 2.4 ×10⁻⁶ cm/s. This compound also yielded a half-maximal inhibitory concentration (IC50) in series [1] of 2 nM.
`CN(C)C(=O)c1cccc(/N=c2\c(O)c(O)\c2=N/Cc2ccco2)c1O` registered an IC50 in series [1] of 41 nM.
`CN(C)C(=O)c1cccc(/N=c2\c(O)c(O)\c2=N/C2CCCCC2)c1O` gave an IC50 in series [1] of 10 nM.
Turning to `CN(C)C(=O)c1cccc(/N=c2\c(O)c(O)\c2=N/[C@@H]2CCc3ccccc32)c1O`, the IC50 in series [1] turned out to be 548 nM. Compared with the last compound, the IC50 is about 55-fold higher.
In series [1], `CCNC(=O)c1cccc(/N=c2\c(O)c(O)\c2=N/c2ccccc2)c1O` came in with a 50% inhibitory concentration (IC50) of 65 nM.
As to `CCC(CC)/N=c1\c(O)c(O)\c1=N/c1cccc(C(=O)N(C)C)c1O`, the remaining at 0.5 h stood at 75% in series [2] and 82% in series [4]. This compound had a Papp in series [3] of 12 ×10⁻⁶ cm/s.
Take `CN(C)C(=O)c1cccc(/N=c2\c(O)c(O)\c2=N/C2CCCC2)c1O`: the remaining at 0.5 h in series [2] worked out at 56%; in series [4], 72%. This compound also came in with a Papp in series [3] of 10.1 ×10⁻⁶ cm/s. This compound also came in with an IC50 in series [1] of 8 nM.
In series [1], `NC(=O)c1cccc(/N=c2\c(O)c(O)\c2=N/c2ccccc2)c1O` displayed an IC50 of 34 nM. That is a double-digit nanomolar value.
In the case of `CN(C)C(=O)c1cccc(/N=c2/c(N(C)c3ccccc3)c(O)c2=O)c1O`, in series [1], the IC50 amounted to 7200 nM.
Regarding `CC(C)/N=c1\c(O)c(O)\c1=N/c1cccc(C(=O)N(C)C)c1O`, in series [1], the half-maximal inhibitory concentration (IC50) is 10 nM. Against the preceding compound, the IC50 is about 720-fold lower.
The same measure, in the same setting: with `CNC(=O)c1cccc(/N=c2\c(O)c(O)\c2=N/c2ccccc2)c1O` the figure was 22 nM; with `N#Cc1ccc(O)c(Nc2c(O)c(=O)/c2=N\c2ccccc2)c1`, 74 nM.
As for `O=C(O)c1ccc(/N=c2\c(O)c(O)\c2=N/c2ccccc2)c(O)c1`, in series [1], the concentration for half-maximal inhibition (IC50) stood at 3100 nM. Compared with the last compound, the IC50 is about 42-fold higher.
For the compound `O=c1c(O)c(Nc2ccc([N+](=O)[O-])cc2O)/c1=N/c1ccccc1`, the IC50 in series [1] came to 36 nM.
As to `COC(=O)c1cccc(/N=c2\c(O)c(O)\c2=N/c2ccccc2)c1O`, in series [1], the IC50 worked out at 53 nM.
Compound `CN(C)C(=O)c1cc(Cl)cc(/N=c2\c(O)c(O)\c2=N/c2ccccc2)c1O` showed a concentration for half-maximal inhibition (IC50) in series [1] of 2 nM.
As for `O=c1c(O)c(Nc2ccccc2)/c1=N/c1ccccc1O`, the IC50 in series [1] was determined as 476 nM.
As to `CN(C)C(=O)c1cccc(/N=c2\c(O)c(O)\c2=N/C2CCOCC2)c1O`, the half-maximal inhibitory concentration (IC50) in series [1] is 171 nM. This IC50 is about 2.8-fold lower than that of the compound before.
In series [1], `O=C(NCc1ccccc1)c1cccc(Nc2c(O)c(=O)/c2=N\c2ccccc2)c1O` had a 50% inhibitory concentration (IC50) of 139 nM. The IC50 values of the last two compounds are within 1.5-fold of each other.

Broadly, the IC50 is the concentration that gives 50% inhibition. The Papp is a coefficient for how fast a substance crosses the barrier.
